# Measurements taken from ChEMBL document CHEMBL4396883, “Discovery of CDK5 Inhibitors through Structure-Guided Approach” (ACS Med Chem Lett, 2019).
# Active and inactive are the calls of the source. No cut-off for these calls is given here.
# How the values were obtained:
# [1] = biological target: CDK2/Cyclin A2 (Homo sapiens) (UniProt P24941+P20248); test: Inhibition of recombinant full length N-terminal GST tagged human CDK2/CyclinA expressed in baculovirus infected sf9 cells using histone H1 as substrate at 10 uM measured after 30 mins in presence of ATP by ADP-Glo kinase assay relative to control
# [2] = biological target: T1, Cyclin-dependent kinase 5/CDK5 activator 1 (Homo sapiens, UniProt Q00535+Q15078); test: Inhibition of recombinant full length N-terminal GST tagged human CDK5/p25 expressed in baculovirus infected sf9 cells using histone H1 as substrate at 10 uM measured after 60 mins in presence of ATP by ADP-Glo kinase assay relative to control
# Target sequence in this assay (Q00535 whole entry, the tested form may be a part): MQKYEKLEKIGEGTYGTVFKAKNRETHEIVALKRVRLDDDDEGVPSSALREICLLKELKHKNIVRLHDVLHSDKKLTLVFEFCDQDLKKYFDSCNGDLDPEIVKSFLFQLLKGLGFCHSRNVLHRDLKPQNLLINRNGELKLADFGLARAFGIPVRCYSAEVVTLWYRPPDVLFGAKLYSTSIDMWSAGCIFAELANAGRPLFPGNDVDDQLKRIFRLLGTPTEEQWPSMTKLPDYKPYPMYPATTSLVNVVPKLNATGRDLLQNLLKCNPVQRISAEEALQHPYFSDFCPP
# Target sequence in this assay (Q15078 99-307 partner limits assumed): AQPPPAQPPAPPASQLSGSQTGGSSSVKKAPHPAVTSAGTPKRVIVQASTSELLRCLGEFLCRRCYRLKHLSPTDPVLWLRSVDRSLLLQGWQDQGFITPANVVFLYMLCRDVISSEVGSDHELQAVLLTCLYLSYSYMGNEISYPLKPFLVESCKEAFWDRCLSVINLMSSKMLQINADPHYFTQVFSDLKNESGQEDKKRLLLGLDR
# [3] = biological target: Cyclin-dependent kinase 4/cyclin D1 (Homo sapiens, UniProt P11802); test: Inhibition of human recombinant N-terminal GST-tagged CDK4 (S4-E303 residues)/Cyclin D1 (Q4-I295 residues) expressed in sf9 cells using RB-CTF as substrate incubated for 90 mins in presence of ATP by ADP-Glo kinase assay
# [4] = biological target: Cyclin-dependent kinase 2/cyclin E1 (Homo sapiens, UniProt P24941); test: Inhibition of CDK2/Cyclin E (unknown origin) incubated for 30 to 120 mins in presence of ATP by ADP-Glo kinase assay; assay type: protein-complex assay
# [5] = biological target: CDK9/cyclin T1 (Homo sapiens, UniProt P50750); test: Inhibition of human recombinant full length N-terminal GST His6 fused CDK9 (M1 to F372 residues/ N-terminal His6 tagged Cyclin T1 (M1 to K726 residues) expressed in sf9 cells using RBER-IRStide as substrate incubated for 90 mins in presence of ATP by ADP-Glo kinase assay
# [6] = biological target: Cyclin-dependent kinase 1/cyclin B1 (Homo sapiens, UniProt P06493); test: Inhibition of CDK1/CyclinB1 (unknown origin) using histone H1 (GGGPATPKKAKKL) as substrate incubated for 80 mins in presence of ATP by ADP-Glo kinase assay; assay type: protein-complex assay
# [7] = tested on: MV4-11; test: Antiproliferative activity against human MV4-11 cells assessed as growth inhibition measured after 72 hrs by resazurin assay; assay type: functional; conditions: MV4-11, 72 h
# In short: (§1)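 Leukemia cells exposed to compound for 72 h; viability read by resazurin reduction. GI50 (concentration giving 50% inhibition of proliferation) reported as mean ± SD of three independent experiments.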
# [8] = biological target: Cyclin-dependent kinase 5/CDK5 activator 1 (Homo sapiens, UniProt Q00535); test: (§2) Inhibition of recombinant full length N-terminal GST tagged human CDK5/p25 expressed in baculovirus infected sf9 cells using histone H1 as substrate measured after 60 mins in presence of ATP by ADP-Glo kinase assay; assay type: cell-based
# [9] = biological target: CDK7/Cyclin H/MNAT1 (Homo sapiens, UniProt P50613); test: Inhibition of CDK7/cyclinH/MAT1 (unknown origin) using RBER-IRStide as substrate incubated for 120 mins in presence of ATP by ADP-Glo kinase assay; assay type: protein-complex assay
# [10] = biological target: CDK6/cyclin D3 (Homo sapiens, UniProt Q00534); test: Inhibition of human recombinant N-terminal GST-tagged CDK6 (M1-A326 residues) and His6 tagged Cyclin D3 (M1-L292 residues) expressed in sf9 cells using histone H1 (GGGPATPKKAKKL) as substrate incubated for 60 mins in presence of ATP by ADP-Glo kinase assay
# [11] = biological target: CDK2/Cyclin A2 (Homo sapiens, UniProt P24941); test: Inhibition of recombinant full length N-terminal GST tagged human CDK2/CyclinA expressed in baculovirus infected sf9 cells using histone H1 as substrate measured after 30 mins in presence of ATP by ADP-Glo kinase assay
# In short: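 CDK2/cyclin A kinase inhibition; Ki values from the average of at least two experiments.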
# [12] = tested on: MOLM-13; test: Antiproliferative activity against human MOLM13 cells assessed as growth inhibition measured after 72 hrs by resazurin assay; assay type: functional; conditions: MOLM-13, 72 h; in short: as §1
# [13] = biological target: T1, Cyclin-dependent kinase 5/CDK5 activator 1; test: as §2; assay type: cell-based; conditions: sf9
# Target sequence in this assay (Q00535 whole entry, the tested form may be a part): as the sequence (Q00535 whole entry, the tested form may be a part) above
# Target sequence in this assay (Q15078 whole entry, the tested form may be a part): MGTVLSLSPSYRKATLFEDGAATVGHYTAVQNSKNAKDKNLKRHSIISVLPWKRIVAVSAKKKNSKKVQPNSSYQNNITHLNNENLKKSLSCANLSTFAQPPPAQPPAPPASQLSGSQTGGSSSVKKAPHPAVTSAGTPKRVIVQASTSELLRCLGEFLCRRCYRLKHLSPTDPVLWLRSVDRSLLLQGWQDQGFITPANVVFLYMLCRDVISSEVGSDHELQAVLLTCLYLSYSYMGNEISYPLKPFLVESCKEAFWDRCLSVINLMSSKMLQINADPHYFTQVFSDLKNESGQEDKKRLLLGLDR
# Chain of CDK9/cyclin T1 (O60563 whole entry, the tested form may be a part): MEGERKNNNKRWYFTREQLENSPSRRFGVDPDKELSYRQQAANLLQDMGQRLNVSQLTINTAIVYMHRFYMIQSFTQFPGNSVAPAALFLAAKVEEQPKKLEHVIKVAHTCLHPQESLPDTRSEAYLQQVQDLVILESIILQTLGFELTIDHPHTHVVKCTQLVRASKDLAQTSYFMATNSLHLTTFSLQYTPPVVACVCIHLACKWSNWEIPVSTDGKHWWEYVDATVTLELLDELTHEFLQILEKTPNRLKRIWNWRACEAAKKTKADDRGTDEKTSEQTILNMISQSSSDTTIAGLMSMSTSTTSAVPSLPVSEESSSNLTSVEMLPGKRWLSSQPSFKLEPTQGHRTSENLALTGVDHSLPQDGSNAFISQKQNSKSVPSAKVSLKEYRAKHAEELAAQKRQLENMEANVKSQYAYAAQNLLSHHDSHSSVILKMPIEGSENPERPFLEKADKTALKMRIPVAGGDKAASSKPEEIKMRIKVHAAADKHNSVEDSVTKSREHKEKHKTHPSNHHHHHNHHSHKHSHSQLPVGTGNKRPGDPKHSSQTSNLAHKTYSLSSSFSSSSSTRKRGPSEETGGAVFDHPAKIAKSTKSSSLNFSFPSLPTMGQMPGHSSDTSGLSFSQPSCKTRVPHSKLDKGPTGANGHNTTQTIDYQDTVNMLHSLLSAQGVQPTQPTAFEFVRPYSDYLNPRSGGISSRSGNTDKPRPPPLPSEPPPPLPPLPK
# Chain of CDK9/cyclin T1 (P50750 whole entry, the tested form may be a part): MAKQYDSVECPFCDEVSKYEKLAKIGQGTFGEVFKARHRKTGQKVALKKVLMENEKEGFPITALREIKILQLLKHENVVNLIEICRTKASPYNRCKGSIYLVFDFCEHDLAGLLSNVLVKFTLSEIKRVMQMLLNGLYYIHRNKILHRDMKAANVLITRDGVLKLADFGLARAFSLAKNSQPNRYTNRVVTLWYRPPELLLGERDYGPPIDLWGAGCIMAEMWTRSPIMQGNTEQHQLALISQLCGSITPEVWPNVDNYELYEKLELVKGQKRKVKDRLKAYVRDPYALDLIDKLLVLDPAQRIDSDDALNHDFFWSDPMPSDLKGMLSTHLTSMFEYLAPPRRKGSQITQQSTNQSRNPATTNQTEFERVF
# Chain of Cyclin-dependent kinase 4/cyclin D1 (P11802 whole entry, the tested form may be a part): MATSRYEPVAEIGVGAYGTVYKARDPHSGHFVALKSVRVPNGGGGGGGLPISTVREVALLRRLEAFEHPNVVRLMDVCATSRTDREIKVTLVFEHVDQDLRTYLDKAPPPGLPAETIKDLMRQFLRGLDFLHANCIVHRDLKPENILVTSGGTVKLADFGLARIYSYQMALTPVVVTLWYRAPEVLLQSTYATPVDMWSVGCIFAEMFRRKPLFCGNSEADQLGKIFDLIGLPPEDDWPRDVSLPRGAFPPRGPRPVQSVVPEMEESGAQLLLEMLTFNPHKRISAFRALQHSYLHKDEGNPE
# Chain of Cyclin-dependent kinase 4/cyclin D1 (P24385 whole entry, further chain, the tested form may be a part): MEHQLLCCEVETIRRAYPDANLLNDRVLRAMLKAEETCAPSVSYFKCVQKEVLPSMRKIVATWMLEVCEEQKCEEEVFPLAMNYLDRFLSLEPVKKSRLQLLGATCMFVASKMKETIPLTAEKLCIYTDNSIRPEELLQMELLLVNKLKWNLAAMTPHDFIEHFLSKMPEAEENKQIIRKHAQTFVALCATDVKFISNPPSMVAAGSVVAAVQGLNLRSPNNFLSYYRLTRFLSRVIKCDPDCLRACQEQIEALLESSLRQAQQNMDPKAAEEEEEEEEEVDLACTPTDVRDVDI
# Chain of Cyclin-dependent kinase 5/CDK5 activator 1 (Homo sapiens, UniProt Q00535) (Q00535 whole entry): as the sequence (Q00535 whole entry, the tested form may be a part) above
# Chain of Cyclin-dependent kinase 5/CDK5 activator 1 (Homo sapiens, UniProt Q00535) (Q15078 whole entry, further chain): as the sequence (Q15078 whole entry, the tested form may be a part) above
# Chain of Cyclin-dependent kinase 1/cyclin B1 (P06493 whole entry): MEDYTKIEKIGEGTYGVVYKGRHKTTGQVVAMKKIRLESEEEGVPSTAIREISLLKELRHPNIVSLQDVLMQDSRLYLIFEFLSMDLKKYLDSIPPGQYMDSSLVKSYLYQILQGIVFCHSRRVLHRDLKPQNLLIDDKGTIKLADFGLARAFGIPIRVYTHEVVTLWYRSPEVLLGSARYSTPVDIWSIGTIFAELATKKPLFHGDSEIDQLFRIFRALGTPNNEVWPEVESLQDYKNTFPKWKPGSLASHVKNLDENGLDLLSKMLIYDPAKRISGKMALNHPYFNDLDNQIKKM
# Chain of Cyclin-dependent kinase 1/cyclin B1 (P14635 whole entry, further chain): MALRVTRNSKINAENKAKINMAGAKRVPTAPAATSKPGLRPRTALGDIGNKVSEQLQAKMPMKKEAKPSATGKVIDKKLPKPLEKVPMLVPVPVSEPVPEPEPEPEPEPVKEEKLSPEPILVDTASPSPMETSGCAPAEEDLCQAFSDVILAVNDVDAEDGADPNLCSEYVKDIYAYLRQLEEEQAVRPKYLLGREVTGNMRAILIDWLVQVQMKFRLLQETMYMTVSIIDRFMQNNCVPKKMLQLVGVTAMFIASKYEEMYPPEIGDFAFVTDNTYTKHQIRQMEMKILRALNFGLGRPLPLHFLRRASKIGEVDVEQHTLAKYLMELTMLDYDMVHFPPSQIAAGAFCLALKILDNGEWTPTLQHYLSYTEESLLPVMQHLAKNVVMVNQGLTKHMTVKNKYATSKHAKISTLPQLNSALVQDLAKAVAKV
# Chain of CDK7/Cyclin H/MNAT1 (P51946 whole entry, the tested form may be a part): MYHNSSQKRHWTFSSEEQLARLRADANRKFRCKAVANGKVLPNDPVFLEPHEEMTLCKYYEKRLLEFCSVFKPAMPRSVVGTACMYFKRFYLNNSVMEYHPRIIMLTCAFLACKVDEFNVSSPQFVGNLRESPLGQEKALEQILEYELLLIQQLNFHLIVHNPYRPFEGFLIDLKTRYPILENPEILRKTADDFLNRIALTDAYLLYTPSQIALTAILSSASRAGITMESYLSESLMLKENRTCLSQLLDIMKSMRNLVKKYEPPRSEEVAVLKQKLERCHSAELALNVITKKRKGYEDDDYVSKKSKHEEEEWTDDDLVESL
# Chain of CDK7/Cyclin H/MNAT1 (P50613 whole entry, the tested form may be a part): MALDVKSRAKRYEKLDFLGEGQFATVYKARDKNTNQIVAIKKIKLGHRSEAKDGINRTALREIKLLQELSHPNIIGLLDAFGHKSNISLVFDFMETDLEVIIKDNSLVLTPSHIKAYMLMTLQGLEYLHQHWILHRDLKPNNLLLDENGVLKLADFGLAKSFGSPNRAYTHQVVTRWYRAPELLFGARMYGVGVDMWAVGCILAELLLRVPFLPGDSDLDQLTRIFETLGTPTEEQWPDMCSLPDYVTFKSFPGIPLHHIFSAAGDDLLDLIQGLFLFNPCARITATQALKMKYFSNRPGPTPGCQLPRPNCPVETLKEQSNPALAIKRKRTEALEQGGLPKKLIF
# Chain of CDK7/Cyclin H/MNAT1 (P51948 whole entry, further chain, the tested form may be a part): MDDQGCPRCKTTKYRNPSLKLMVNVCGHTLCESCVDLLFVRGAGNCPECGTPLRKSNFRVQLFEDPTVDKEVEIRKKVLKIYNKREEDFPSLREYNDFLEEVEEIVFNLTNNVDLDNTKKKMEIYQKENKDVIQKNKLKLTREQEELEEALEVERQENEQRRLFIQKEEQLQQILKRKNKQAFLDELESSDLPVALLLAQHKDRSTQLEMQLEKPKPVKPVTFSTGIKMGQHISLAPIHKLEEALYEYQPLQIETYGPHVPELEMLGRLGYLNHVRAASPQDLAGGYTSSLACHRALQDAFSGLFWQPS
Structure (SMILES),inhibition [1],inhibition [2] [%],GI50 [7] [µM],Ki [8] [nM],other results
COc1ccccc1Nc1ncc2c(n1)CCCC2,2%,22,–,–,–
COc1ccc(Nc2ncc3c(n2)CCCC3)c(OC)c1F,7%,21,–,–,–
FC(F)(F)c1ccccc1Nc1ncc2c(n1)CCCC2,8%,10,–,–,–
COc1cccc(Nc2ncc3c(n2)CCCC3)c1,93%,85,2.28,1010,Ki [3]: > 5 µM; Ki [4]: > 5 µM; Ki [5]: > 5 µM; Ki [6]: > 5 µM; Ki [9]: > 5 µM; Ki [10]: > 5 µM; Ki [11]: 1.11 µM
FC(F)(F)c1ccc(Nc2ncc3c(n2)CCCC3)cc1,7%,6,–,–,–
CCc1cccc(Nc2ncc3c(n2)CCCC3)c1,39%,78,2.6,1230,Ki [3]: > 5 µM; Ki [4]: > 5 µM; Ki [5]: > 5 µM; Ki [6]: > 5 µM; Ki [9]: > 5 µM; Ki [10]: > 5 µM; Ki [11]: > 5 µM
CCOc1ccccc1Nc1ncc2c(n1)CCCC2,2%,4,–,–,–
Cc1ccccc1Nc1ncc2c(n1)CCCC2,54%,82,> 10,990,Ki [3]: > 5 µM; Ki [4]: > 5 µM; Ki [5]: > 5 µM; Ki [6]: > 5 µM; Ki [9]: > 5 µM; Ki [10]: > 5 µM; Ki [11]: 4.12 µM
Cc1c(Nc2ncc3c(n2)CCCC3)cccc1NS(C)(=O)=O,–,63,–,–,–
O=[N+]([O-])c1cccc(Nc2ncc3c(n2)CCCC3)c1,87%,83,3.5,1260,Ki [3]: > 5 µM; Ki [4]: > 5 µM; Ki [5]: > 5 µM; Ki [6]: > 5 µM; Ki [9]: > 5 µM; Ki [10]: > 5 µM; Ki [11]: 1.1 µM
O=C(Nc1cccc(CN2CCCC2)c1)c1n[nH]c2ccccc12,–,–,8.62,2030,GI50 [12]: 3.83 µM
COc1cc(Cl)ccc1Nc1ncc2c(n1)CCCC2,inactive,45,–,–,–
FC(F)(F)Oc1ccccc1Nc1ncc2c(n1)CCCC2,inactive,9,–,–,–
Cc1ccc(Nc2ncc3c(n2)CCCC3)cc1,58%,77,6,1440,Ki [3]: > 5 µM; Ki [4]: > 5 µM; Ki [5]: > 5 µM; Ki [6]: > 5 µM; Ki [9]: > 5 µM; Ki [10]: > 5 µM; Ki [11]: 4.54 µM
COc1ccc(Nc2ncc3c(n2)CCCC3)cc1,3%,1,–,–,–
FC(F)(F)c1cccc(Nc2ncc3c(n2)CCCC3)c1,7%,5,–,–,–
CC1(C)CC(=O)c2cnc(NC(=O)c3ccc(F)cc3)nc2C1,–,–,–,–,Ki [13]: Not Active
c1ccc(Nc2ncc3c(n2)CCCC3)cc1,–,–,9.83,880,IC50 [8]: 1760 nM; GI50 [12]: 5.63 µM
COc1ccc(Nc2ncc3c(n2)CCC3)cc1,–,–,0.84,1720,GI50 [12]: 1.1 µM
